pIC50: −log10 of the molar value.
Columns and labels:
Format in all cases: functional, cell-based
[1] = system: A549; assay: Cytotoxicity against human A549 cells after 2 days by MTT assay
In short: (§1)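 Cells were seeded at 5 × 10³ per well and exposed to eight compound concentrations (50, 25, 12.5, 6.25, 3.13, 1.56, 0.78, 0.39), with positive and blank controls. Incubation was 2 days at 37 °C and 5% CO₂. MTT (5 mg/mL stock) was then added for 4 h. After the supernatant was removed, formazan was dissolved in DMSO for 20 min at room temperature. OD was read at 570 nm, and viability was expressed as % of compound-free medium controls.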

[2] = system: L1210; assay: Cytotoxicity against mouse L1210 cells after 2 days by MTT assay; in short: as §1
[3] = system: K562; assay: Cytotoxicity against human K562 cells after 2 days by MTT assay; in short: as §1

| SMILES | pIC50 ([1]; Homo sapiens, A549, 48 h) | pIC50 ([2]; Mus musculus, L1210, 48 h) | pIC50 ([3]; Homo sapiens, K562, 48 h) | pIC50 ([2]; l1210) | pIC50 ([3]; k562) | pIC50 ([1]; a549) |
| --- | --- | --- | --- | --- | --- | --- |
| COc1cc2c3cc1Oc1c(OC)c(OC)cc4c1[C@@H](Cc1ccc(O[C@@H]5OC[C@@H](OC(C)=O)[C@H](OC(C)=O)[C@H]5OC(C)=O)c(c1)Oc1ccc(cc1)C[C@@H]3N(C)CC2)N(C)CC4 | ≤ 4.30 | 5.90 | 5.81 |  |  |  |
| COc1cc2c3cc1Oc1c(OC)c(OC)cc4c1[C@@H](Cc1ccc(O[C@@H]5O[C@H](CO)[C@@H](O[C@@H]6O[C@H](CO)[C@@H](O)[C@H](O)[C@H]6O)[C@H](O)[C@H]5O)c(c1)Oc1ccc(cc1)C[C@@H]3N(C)CC2)N(C)CC4 | ≤ 4.30 | 4.97 | ≤ 4.30 |  |  |  |
| COc1cc2c3cc1Oc1c(OC)c(OC)cc4c1[C@@H](Cc1ccc(O[C@@H]5O[C@H](COC(C)=O)[C@@H](O[C@@H]6O[C@H](COC(C)=O)[C@@H](OC(C)=O)[C@H](OC(C)=O)[C@H]6OC(C)=O)[C@H](OC(C)=O)[C@H]5OC(C)=O)c(c1)Oc1ccc(cc1)C[C@@H]3N(C)CC2)N(C)CC4 [listing 1 of 2 here] | 4.56 |  |  | 6.52 | 5.65 |  |
| COc1cc2c3cc1Oc1c(OC)c(OC)cc4c1[C@@H](Cc1ccc(O[C@@H]5O[C@H](COC(C)=O)[C@@H](OC(C)=O)[C@H](OC(C)=O)[C@H]5OC(C)=O)c(c1)Oc1ccc(cc1)C[C@@H]3N(C)CC2)N(C)CC4 | 4.53 | 6.24 | 5.71 |  |  |  |
| COc1cc2c3cc1Oc1c(OC)c(OC)cc4c1[C@@H](Cc1ccc(O[C@@H]5O[C@H](COC(C)=O)[C@@H](O[C@@H]6O[C@H](COC(C)=O)[C@H](OC(C)=O)[C@H](OC(C)=O)[C@H]6OC(C)=O)[C@H](OC(C)=O)[C@H]5OC(C)=O)c(c1)Oc1ccc(cc1)C[C@@H]3N(C)CC2)N(C)CC4 | ≤ 4.30 | 5.69 | 5.45 |  |  |  |
| COc1cc2c3cc1Oc1c(OC)c(OC)cc4c1[C@@H](Cc1ccc(O[C@@H]5O[C@H](COC(C)=O)[C@H](OC(C)=O)[C@H](OC(C)=O)[C@H]5OC(C)=O)c(c1)Oc1ccc(cc1)C[C@@H]3N(C)CC2)N(C)CC4 | 4.37 | 5.66 | 5.69 |  |  |  |
| COc1cc2c3cc1Oc1c(OC)c(OC)cc4c1[C@@H](Cc1ccc(O)c(c1)Oc1ccc(cc1)C[C@@H]3N(C)CC2)N(C)CC4 | 4.40 | 5.56 | 5.40 |  |  |  |
| COc1cc2c3cc1Oc1c(OC)c(OC)cc4c1[C@@H](Cc1ccc(O[C@@H]5O[C@H](COC(C)=O)[C@@H](O[C@@H]6O[C@H](COC(C)=O)[C@@H](OC(C)=O)[C@H](OC(C)=O)[C@H]6OC(C)=O)[C@H](OC(C)=O)[C@H]5OC(C)=O)c(c1)Oc1ccc(cc1)C[C@@H]3N(C)CC2)N(C)CC4 [listing 2 of 2 here] |  |  |  | 5.73 | ≤ 4.30 | ≤ 4.30 |
| COc1cc2c3cc1Oc1c(OC)c(OC)cc4c1[C@@H](Cc1ccc(O[C@H]5O[C@@H](COC(C)=O)[C@H](OC(C)=O)[C@@H](OC(C)=O)[C@@H]5OC(C)=O)c(c1)Oc1ccc(cc1)C[C@@H]3N(C)CC2)N(C)CC4 | ≤ 4.30 | 5.56 | ≤ 4.30 |  |  |  |

Reference: ChEMBL document CHEMBL2040730, “Synthesis of berbamine acetyl glycosides and evaluation of antitumor activity” (Eur J Med Chem, 2012)
